Test results: ChEMBL document CHEMBL1122278, “Gastric antisecretory 9H-xanthen-9-amines” (1983)

Key:
[1] = system: Rattus norvegicus; test: Gastric antisecretory activity in pylorus-ligated rat at a concentration of 50 mg/kg perorally, expressed as increase in mean pH.; format: functional; conditions: route oral
How it was run: (§1)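 Male Carworth Farms rats (270–360 g), fasted 18 h with water; compound in PEG 200 by gavage 1 h before pylorus ligation under ether. Killed 2 h after ligation; juice centrifuged, volume and pH measured, supernatant titrated with NaOH to pH 7.4, output = volume × titre. Mean of six to seven animals against controls.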

[2] = system: Rattus norvegicus; test: Gastric antisecretory activity in pylorus ligated rat at a concentration of 50 mg/kg perorally, expressed as % decrease in mean titratable acid output of gastric juice in treated vs. control groups.; format: functional; conditions: route oral; how it was run: as §1
[3] = system: Rattus norvegicus; test: Gastric antisecretory activity in pylorus-ligated rat at a concentration of 50 mg/kg po, expressed as increase in mean pH; NS means no significant change; format: functional, organism-based; design: dose 50 mg/kg; how it was run: as §1
[4] = system: Rattus norvegicus; test: Gastric antisecretory activity in pylorus ligated rat at a concentration of 50 mg/kg po, expressed as % decrease in mean titratable acid output of gastric juice in treated vs. control groups; NS means no significant change.; format: functional, organism-based; design: dose 50 mg/kg; how it was run: as §1
[5] = system: Rattus norvegicus; test: Gastric antisecretory activity in pylorus-ligated rat at a concentration of 50 mg/kg po, expressed as increase in mean pH; NS means no significant change.; format: functional, organism-based; design: dose 50 mg/kg; how it was run: as §1
[6] = system: Rattus norvegicus; test: Effect of peroral administration of compound on acid secretion inhibition in the PLR; NS means no significant dose response.; format: functional, organism-based
How it was run: (§2)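 Rats (male Carworth Farms, 270–360 g) fasted 18 h; compound in PEG 200 by gavage 1 h before pylorus ligation under ether, six per group. Gastric contents collected 2 h post-ligation; pH, volume, titre (NaOH to pH 7.4) measured, output = volume × titre.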

[7] = system: Rattus norvegicus; test: Effect of peroral administration of compound on acid secretion inhibition in the PLR;Value ranges from 3.6-12.2; format: functional; how it was run: as §2
[8] = system: Rattus norvegicus; test: Effect of intraduodenal administration of compound on acid secretion inhibition in the PLR; Value ranges from 0.2-2.1; format: functional
[9] = system: Rattus norvegicus; test: Effect of intravenous administration of compound on acid secretion inhibition in the PLR; Value ranges from 1.8-5.9; format: functional
How it was run: (§3)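 Male Carworth Farms rats (270–360 g), fasted 18 h, pylorus ligated under ether; compound in PEG 200 given intravenously at ligation, six rats per group. Gastric contents taken 2 h after ligation, centrifuged, titrated with NaOH to pH 7.4; output = volume × titre.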

[10] = system: Rattus norvegicus; test: Effect of peroral administration of compound on acid secretion inhibition in the PLR; Value ranges from 4.3-16.3; format: functional; how it was run: as §2
[11] = system: Rattus norvegicus; test: Effect of intraduodenal administration of compound on acid secretion inhibition in the PLR; Value ranges from 0.3-2.9; format: functional
[12] = system: Rattus norvegicus; test: Effect of intravenous administration of compound on acid secretion inhibition in the PLR; Value ranges from 4.0-19.3; format: functional; how it was run: as §3
[13] = system: Rattus norvegicus; test: Gastric antisecretory activity, in pylorus ligated rat (PLR,50 mg/kg po), expressed as increase in mean pH; format: functional; how it was run: as §1
[14] = system: Rattus norvegicus; test: Gastric antisecretory activity, in pylorus ligated rat (PLR,50 mg/kg po), expressed as % decrease in mean titratable acid output of gastric juice in treated vs. control groups; format: functional; how it was run: as §1
[15] = system: Rattus norvegicus; test: Effect of intraduodenal administration of compound on acid secretion inhibition in the PLR; Value ranges from 0.5-4.4; format: functional
[16] = system: Rattus norvegicus; test: Effect of intravenous administration of compound on acid secretion inhibition in the PLR; Value ranges from 0.7-5.0; format: functional; how it was run: as §3
[17] = system: Rattus norvegicus; test: Effect of peroral administration of compound on acid secretion inhibition in the PLR; Value ranges from 4.0-13.6; format: functional; how it was run: as §2
[18] = system: Rattus norvegicus; test: Effect of intraduodenal administration of compound on acid secretion inhibition in the PLR; Value ranges from 0.6-6.7; format: functional
[19] = system: Rattus norvegicus; test: Effect of intravenous administration of compound on acid secretion inhibition in the PLR; Value ranges from 1.5-9.5; format: functional; how it was run: as §3
[20] = system: Rattus norvegicus; test: Effect of peroral administration of compound on acid secretion inhibition in the PLR; Value ranges from 2.6-8.5; format: functional; how it was run: as §2
[21] = system: Rattus norvegicus; test: Effect of intraduodenal administration of compound on acid secretion inhibition in the PLR; Value ranges from 4.7-9; format: functional
[22] = system: Rattus norvegicus; test: Effect of peroral administration of compound on acid secretion inhibition in the PLR; Value ranges from 8.8-14.7; format: functional
[23] = system: Rattus norvegicus; test: Effect of intraduodenal administration of compound on acid secretion inhibition in the PLR; Value ranges from 0.5-2.7; format: functional
[24] = system: Rattus norvegicus; test: Effect of peroral administration of compound on acid secretion inhibition in the PLR; Value ranges from 4.1-12.1; format: functional
[25] = system: Rattus norvegicus; test: Effect of intraduodenal administration of compound on acid secretion inhibition in the PLR; Value ranges from 0.9-4.7; format: functional

| Compound | Delta pH [1] | Delta TAO [2] | also measured |
| --- | --- | --- | --- |
| CN(C)C1CCN(C2c3ccccc3Oc3ccccc32)CC1 | 5.8 | 97 |  |
| CS(=O)(=O)NC1c2ccccc2Oc2ccccc21 |  |  | Delta pH [3]: Not significant; Delta TAO [4]: Not significant |
| O=S(=O)(NC1c2ccccc2Oc2ccccc21)c1ccccc1 |  |  | Delta pH [3]: Not significant; Delta TAO [4]: Not significant |
| NC1c2ccccc2Oc2ccccc21 | 4.5 | 93 |  |
| c1ccc2c(c1)Oc1ccccc1C2NCC1CCCCO1 (stereo unspecified) | 3.6 | 87 |  |
| CN(C1c2ccccc2Oc2ccccc21)C1c2ccccc2Oc2ccccc21 |  | 72 | Delta pH [5]: Not significant |
| CCN(CCc1ccccn1)C1c2ccccc2Oc2ccccc21 | 4.3 | 86 |  |
| c1ccc(CCNC2c3ccccc3Oc3ccccc32)nc1 | 5.9 | 99 |  |
| CN1CCN(C2c3ccccc3Oc3ccccc32)CC1 | 5.4 | 97 | ED50 [6]: Not significant; ED50 [7]: 6.8 mg/kg |
| c1cnc(NC2c3ccccc3Oc3ccccc32)nc1 |  | 48 | Delta pH [3]: Not significant |
| c1ccc(NNC2c3ccccc3Oc3ccccc32)cc1 |  |  | Delta pH [3]: Not significant |
| C=CCN(CC=C)C1c2ccccc2Oc2ccccc21 | 1.3 |  |  |
| CC(=N)NC1c2ccccc2Oc2ccccc21 | 1.1 | 88 |  |
| CC1=NCCN1CCNC1c2ccccc2Oc2ccccc21 | 3 | 88 |  |
| O=C(NC1c2ccccc2Oc2ccccc21)OCc1ccccc1 |  |  | Delta pH [5]: Not significant; Delta TAO [4]: Not significant |
| CCOC(=O)N1CCN(C2c3ccccc3Oc3ccccc32)CC1 | 2.2 |  |  |
| O=S1(=O)CCC(NC2c3ccccc3Oc3ccccc32)C1 (stereo unspecified) | 1.5 | 57 |  |
| O=C(NC1c2ccccc2Oc2ccccc21)c1ccccc1O |  |  | Delta pH [5]: Not significant; Delta TAO [4]: Not significant |
| Cc1cc(C)n(C2c3ccccc3Oc3ccccc32)n1 |  |  | Delta pH [3]: Not significant; Delta TAO [4]: Not significant |
| CN(C)C1CCCN(C2c3ccccc3Oc3ccccc32)C1 (stereo unspecified) | 3.1 | 80 | ED50 [6]: Not significant; ED50 [8]: 0.9 mg/kg; ED50 [9]: 3.2 mg/kg; ED50 [10]: 8.9 mg/kg; ED50 [11]: 1.2 mg/kg; ED50 [12]: 6.3 mg/kg |
| c1ccc2c(c1)Oc1ccccc1C2NCCN1CCOCC1 | 2.6 | 47 |  |
| c1ccc2c(c1)Oc1ccccc1C2NC1CN2CCC1CC2 (stereo unspecified) | 2.4 | 65 |  |
| CC(CCCc1ccccn1)NC1c2ccccc2Oc2ccccc21 (stereo unspecified) | 6.1 | 100 |  |
| CN(Cc1cccnc1)C1c2ccccc2Oc2ccccc21 | 3.6 | 92 |  |
| CN(C)CC1CCCCN1C1c2ccccc2Oc2ccccc21 (stereo unspecified) | 5.2 | 95 |  |

| Compound | Delta pH [1] | Delta TAO [2] | also measured |
| --- | --- | --- | --- |
| c1ccc(CNC2c3ccccc3Oc3ccccc32)nc1 | 4.8 | 96 |  |
| c1ccc(CNC2c3ccccc3Oc3ccccc32)cc1 | 1.9 | 69 |  |
| CN1CCCN(C2c3ccccc3Oc3ccccc32)CC1 | 4.6 | 92 |  |
| O=C1CCC(=O)N1C1c2ccccc2Oc2ccccc21 |  |  | Delta pH [5]: Not significant; Delta TAO [4]: Not significant |
| NC(=O)N(O)C1c2ccccc2Oc2ccccc21 |  |  | Delta pH [13]: 1.9; Delta TAO [14]: 88 |
| c1cncc(CNC2c3ccccc3Oc3ccccc32)c1 | 4.2 | 94 |  |
| CCN1CCCC(N(C)C2c3ccccc3Oc3ccccc32)C1 (stereo unspecified) | 5.1 | 98 |  |
| c1ccc2c(c1)Oc1ccccc1C2NCCn1ccnc1 | 5.8 | 98 | ED50 [6]: Not significant; ED50 [15]: 1.7 mg/kg; ED50 [16]: 2 mg/kg; ED50 [17]: 7.7 mg/kg; ED50 [18]: 2.4 mg/kg; ED50 [19]: 3.3 mg/kg |
| O=CNNC1c2ccccc2Oc2ccccc21 |  |  | Delta pH [13]: 2; Delta TAO [14]: 80 |
| c1ccc(NNC2c3ccccc3Oc3ccccc32)nc1 | 1.4 | 73 |  |
| CCO/C(C)=N\C1c2ccccc2Oc2ccccc21 |  |  | Delta pH [13]: 4.4; Delta TAO [14]: 97 |
| NS(=O)(=O)NC1c2ccccc2Oc2ccccc21 | 2 | 87 |  |
| CN(CCc1ccccn1)C1c2ccccc2Oc2ccccc21 | 5.6 | 99 | ED50 [6]: Not significant; ED50 [20]: 4.8 mg/kg |
| c1ccc2c(c1)Oc1ccccc1C2N1CCNCC1 | 5.3 | 98 |  |
| c1cncc(NC2c3ccccc3Oc3ccccc32)c1 |  |  | Delta pH [3]: Not significant; Delta TAO [4]: Not significant |
| C=CCNC1c2ccccc2Oc2ccccc21 | 4.4 |  | Delta TAO [4]: Not significant |
| c1ccc2c(c1)Oc1ccccc1C2Nc1nccs1 |  |  | Delta pH [3]: Not significant |
| CN1CCC(NC2c3ccccc3Oc3ccccc32)CC1 | 6.4 | 99 |  |
| CC(Cc1ccccn1)NC1c2ccccc2Oc2ccccc21 (stereo unspecified) | 3.8 | 89 | ED50 [21]: 6.3 m equiv [H+] l-1; ED50 [6]: Not significant; ED50 [22]: 11.4 m equiv [H+] l-1; Acid output [23]: 1.3 u equiv of [H+] 2hr-1; Acid output [24]: 7.3 u equiv of [H+] 2hr-1; Volume [25]: 2.2 ml 2hr-1 |
| c1ccc2c(c1)Oc1ccccc1C2NCc1ccncc1 | 3.6 | 77 |  |
| c1ccc(CCCNC2c3ccccc3Oc3ccccc32)nc1 | 5.7 | 99 |  |
| c1ccc(N2CCN(C3c4ccccc4Oc4ccccc43)CC2)nc1 |  |  | Delta pH [3]: Not significant; ED50 [4]: Not significant |
| c1cncc(C2CCCN2C2c3ccccc3Oc3ccccc32)c1 (stereo unspecified) | 1.8 | 65 |  |
| c1ccc2c(c1)Oc1ccccc1C2NC1=NCCS1 | 3.6 | 95 |  |
